The list is not random: actives were taken first. Their share in the collection is about 2.5%.
MC4R antag cAMP: MC4R antagonists of cAMP signaling, primary screen, cell-based, TR-FRET, antagonist arm of biased-ligand search; Melanocortin receptor 4 (Homo sapiens), P32245; MC4R-expressing cells, MTII-stimulated cAMP, LANCE TR-FRET; inhibition, % at 6.5 µM; 360,000 compounds, 0.48% hits; AID 540295, 2011;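 active = inhibition above its plate's cutoff, the mean of tested wells on that plate plus 3 SD, cut at about 29% in these data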;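 also: 0% = Melanotan II alone and 100% = Melanotan II plus saturating MCL0020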
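Material: U2OS-MC4R stable cell line | Reagent: Melanotan II challenge after compound preincubation | Doses: One concentration, 6.5 µM nominal | Incubation: 30-min compound preincubation, 1-h Melanotan II challenge, 1-h detection, room temperature | Signal: TR-FRET cAMP assay | Replicates: One well per compound, no replicates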
MC4R ag barr: MC4R agonists recruiting beta-arrestin, primary screen, cell-based, luminescence, agonist arm of biased-ligand search; Melanocortin receptor 4 (Homo sapiens), P32245; U2OS MC4R beta-arrestin complementation; percent of melanotan II response, DMSO zero; activation, % at 8.9 µM; 360,000 compounds, 0.98% hits; AID 540308, 2011;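 active = activation above a per-plate cutoff, the mean activation of sample wells on that plate plus 3 SD, cut at about 8% in these data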
NTR1 ag: agonists of human NTR1, primary screen, imaging, U2OS cells, beta-arrestin-GFP, high content; NTR1-U2OS beta-arrestin-GFP spot imaging, agonist mode; activation, % at 20 µM; Neurotensin receptor type 1 (Homo sapiens), P30989; AID 493036, 2011; 330,000 compounds, 0.17% hits;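 active = activation at or above 40% of the spot to cytoplasm intensity ratio, with at least 20 cells analyzed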;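 also: 0% = DMSO without peptide and 100% = 100 nM NTR1 peptide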
Target sequence (P30989 whole entry, looked up): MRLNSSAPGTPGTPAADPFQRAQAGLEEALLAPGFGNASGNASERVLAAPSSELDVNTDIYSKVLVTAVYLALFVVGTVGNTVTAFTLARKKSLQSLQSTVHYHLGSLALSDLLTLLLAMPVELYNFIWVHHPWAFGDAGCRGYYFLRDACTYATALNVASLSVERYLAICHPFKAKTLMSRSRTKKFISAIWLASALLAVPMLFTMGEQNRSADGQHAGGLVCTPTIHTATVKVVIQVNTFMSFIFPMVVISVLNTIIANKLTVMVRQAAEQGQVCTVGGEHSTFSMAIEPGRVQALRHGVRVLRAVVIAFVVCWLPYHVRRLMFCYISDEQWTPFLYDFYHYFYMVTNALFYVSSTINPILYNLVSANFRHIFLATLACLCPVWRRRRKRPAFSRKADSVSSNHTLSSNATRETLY
Granule exo inh: LAMP-1 surface exposure blockers, TALL-104 cells – cell-based, flow cytometry, MLPCN library, primary screen; AID 651702, 2012; inhibition, % at 10 µM; TALL-104 LAMP-1 surface exposure; cells stimulated with thapsigargin and PMA; 360,000 compounds, 0.66% hits;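 active = inhibition above about 55%, limit read from the data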
Bfl-1 A1 inh: caspase 3/7 activation in MEF A1-2A-BIM cells, primary screen, A1 inhibitor project, cell-based, luminescence, HTS | caspase activation, % (test concentration not listed) | 330,000 compounds, 0.066% hits | Caspase-Glo 3/7 luminescence, 3 h; percent of clofoctol response, vehicle zero | AID 2462, 2010;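 active = over half of replicate activation scores above 10%, or exactly half above 10 with the replicate mean above 10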
HGIII-sPLA2 inh: human group III sPLA2 inhibitors, primary screen, biochemical, QFRET, BODIPY PC-A2 liposome substrate; Group 3 secretory phospholipase A2 (Homo sapiens), Q9NZ20; 370,000 compounds, 0.56% hits; inhibition, % at 12.2 µM; QFRET BODIPY PC-A2 liposome hydrolysis, fluorescence;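 active = inhibition above mean plus 3 SD of compounds lying within the high and low control bounds, cut at about 19% in these data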;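 also: 0% = median of test compound wells and 100% = no enzyme DMSO wells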
MC4R barr conf: MC4R beta-arrestin agonists, retest, confirmation, cell-based, luminescence, U2OS | shares compounds with MC4R ag barr | U2OS MC4R beta-arrestin recruitment; scaled DMSO 0%, Melanotan II 100% | activation, % at 8.9 µM | 2,400 compounds, 31% hits | AID 602192, 2012;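 active = mean activation across replicates above the hit cutoff set in the earlier primary screen, cut at about 8% in these data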
MOR DOR agonist: agonists of MOR-DOR heterodimerization, counter-screen for MC4R biased agonist project, cell-based, luminescence. shares compounds with MC4R ag barr. U2OS PathHunter beta-arrestin, beta-gal luminescence; percent of deltorphin B response, DMSO zero. activation, % at 9.2 µM. 2,400 compounds, 5.8% hits. AID 602194, 2012;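 active = mean activation across replicates exceeds the hit threshold derived in the earlier primary screen, cut at about 18% in these data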;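 also: 100% = deltorphin B at 0.9 µM final and 0% = DMSO alone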
Active calls of the source: *; . = not tested or not shown; ! = not active in a repeat.

SMILES	MC4R antag cAMP	MC4R ag barr	NTR1 ag	Granule exo inh	Bfl-1 A1 inh	HGIII-sPLA2 inh	MC4R barr conf	MOR DOR agonist
OCCN(CCO)c1ccc(C(c2ccccc2Cl)c2ccc(N(CCO)CCO)cc2Cl)c(Cl)c1	9	14*	34	-1	1	.	9.6*	3
O=C(CCc1ccccc1-c1ccccc1CCNC(=O)c1ccc(F)c(F)c1)NCc1ccccc1	.	.	.	.	.	3	.	.
COc1ccc(-c2cc(NC(C)=O)c3ncc(-c4ccccc4)n3c2)cc1OC	-4	5	.	33	.	-11	.	.
COc1ccc(CCN(Cc2cccs2)S(=O)(=O)c2ccc(F)cc2)cc1OC	.	.	.	.	.	-10	.	.
CCOc1ccc(C(=O)Nc2ccc(NC(=O)c3ccco3)c(Cl)c2)cc1Cl	-8	36*	17	1	1	-7	3	19*
CCC(=O)N(C)C[C@@H]1[C@H](c2ccc(C3=CCCCC3)cc2)[C@H](CO)N1C(=O)CC	.	.	.	.	.	-1	.	.
Cc1ccc(NC(=O)C(C)OC(=O)CCC2CCCCC2)cc1 (stereo unspecified)	7	11*	0	3	3	-3	3	6
CCCCCCCCCCCCCCCC[n+]1cccc2ccccc21	-8	18*	1	40	1	-2	34*	23*
COc1ccc(-c2nsc(SCC(=O)Nc3ccc4c(c3)OCO4)n2)cc1	12	12*	8	-2	0	7	3	6
Cc1ccc(C)c(C(=O)OCC(=O)NC(=O)NCc2ccccc2)c1	20	13*	.	0	.	-18	7	11
CCN(CC)S(=O)(=O)c1ccc(NC(=O)[C@@H](NC(=O)c2cc(OC)cc(OC)c2)C(C)C)cc1	25	0	3	0	-1	-3	.	.
C[C@@H]1CN([C@@H](C)CO)C(=O)c2ccccc2-c2ccccc2CO[C@@H]1CN(C)Cc1ccc(Cl)c(Cl)c1	.	.	.	.	.	-12	.	.
Cc1cc(N2C(=O)C(O)=C(C(=O)c3cc4ccccc4o3)C2c2ccc([N+](=O)[O-])cc2)no1 (stereo unspecified)	-1	-1	0	-5	1	-9	.	.
Cc1ccccc1OCCn1cc(/C=C(\C#N)C(=O)NCc2ccco2)c2ccccc21	4	26*	3	2	1	5	12*	6
O=C(Nc1ccc2c(c1)Cc1ccccc1-2)c1ccc(Br)o1	3	10*	3	-2	-8	5	-1	4
CO/N=C(/CS(=O)Cc1ccc(Cl)cc1)c1ccc(Cl)cc1 (stereo unspecified)	11	14*	4	4	0	-14	0	6
COc1ccc(C2C(C(=O)N3CCN(c4ccccc4C)CC3)CC(=O)N2c2ccc(OC)cc2)cc1 (stereo unspecified)	.	.	.	.	.	-4	.	.
Cc1ccc(-c2nc3ccccc3o2)cc1NC(=S)NC(=O)c1cc2ccccc2o1	1	17*	.	-6	0	2	11*	5
Cc1ccc(NC(=O)COc2coc(CN3CCc4ccccc43)cc2=O)cc1Cl	8	12*	2	30	1	4	5	25*
COc1ccc(NC(=O)COC(=O)c2ccc3c(c2)OCO3)c(OC)c1	14	14*	1	-1	-1	-4	-2	4
CCOc1ccc(C(=O)NCc2ccccn2)cc1	-1	1	0	2	1	.	.	.
CCc1cc(=O)[nH]c(-n2[nH]c(-c3ccccc3)cc2=O)n1	8	-1	2	3	0	-3	.	.
O=C(COc1c(Br)cc(Br)c2cccnc12)Nc1ccccc1F	-1	13*	19	2	0	5	2	2
O=C(Nc1ccc2c(c1)OCO2)OC1CC2CC1[C@H]1CCCCN1[C@H]2Cc1ccccc1 (stereo partly specified)	.	.	.	.	.	-5	.	.
CCCCC(C(=O)O)C(C)CC(=O)NNC(=O)c1ccco1 (stereo unspecified)	0	-2	-1	-3	0	2	.	.
SMILES	MC4R antag cAMP	MC4R ag barr	NTR1 ag	Granule exo inh	Bfl-1 A1 inh	HGIII-sPLA2 inh	MC4R barr conf	MOR DOR agonist
Cc1ccc(C(=O)N/N=C\c2cc3c(cc2Br)OCO3)s1	2	12*	14	-3	0	14	10*	8
Cc1cc(NC(=O)Nc2cccc(Cl)c2)n(-c2ccccc2)n1	7	-2	1	-1	1	5	.	.
O=C(Nc1ccn(CCCNCCc2ccccn2)c(=O)n1)OCc1ccccc1	11	0	.	-3	.	15	.	.
N#CCC(CNc1ncc(C(F)(F)F)cc1Cl)OC(=O)c1ccc(Cl)cc1 (stereo unspecified)	0	0	8	-2	1	0	.	.
O=CNc1cc(-c2cccc(F)c2)cn2c(-c3ccc(F)cc3)cnc12	17	12*	.	4	.	-3	16*	4
S=c1[nH]nc(COc2ccc(Cl)cc2)n1C1CCCCC1	4	11*	5	0	1	11	1	7
C=CCC1CCCC(=O)N2CC[C@H](O)C12 (stereo partly specified)	-2	0	0	-1	1	0	.	.
COC(=O)c1ccccc1NC(=O)c1cccc(NC(=O)CSCc2ccccc2)c1C	-3	18*	2	-3	1	0	5	4
Cc1ccc(NC(=O)c2cc(NC(=O)c3ccco3)ccc2N2CCCCC2)cc1	20	18*	-1	-3	0	2	6	7
Oc1ccc(/C=N/Nc2cc(N3CCOCC3)nc(N3CCOCC3)n2)cc1	-21	4	1	5	0	-10	.	.
Cc1ccc2c(c1)C1NC(=S)NC(C)(O2)C1C(=O)Nc1ccc(Cl)cc1 (stereo unspecified)	13	-4	0	-1	0	7	.	.
CC(C)(C)NC(=O)NC(=O)Cn1cc(C(F)(F)F)ccc1=O	7	-1	1	-2	0	1	.	.
CCOC(=O)c1c(-c2ccc(OC)cc2)oc2ccc(OCC(N)=O)cc12	16	1	8	31	-1	-5	.	.

High-throughput results as filed in PubChem BioAssay.
